CCR6 antag – CCR6 receptor antagonists, primary screen, cell-based, CHO-K1, luminescence, beta-arrestin, uHTS | C-C chemokine receptor type 6 (Homo sapiens), P51684 | CHO-K1 CCR6 PathHunter beta-arrestin, CCL20-stimulated | inhibition, % at 20 µM | actives 0.49% (n = 340,000);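 active = compounds whose inhibition of the agonist-driven luminescence signal at 20 µM reaches about 50%, limit read from the data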;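 also: cells stimulated with CCL20 at 14 nM final; plate controls were DMSO with CCL20 for no effect and DMSO without agonist for full effect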
Target sequence (P51684 whole entry, looked up): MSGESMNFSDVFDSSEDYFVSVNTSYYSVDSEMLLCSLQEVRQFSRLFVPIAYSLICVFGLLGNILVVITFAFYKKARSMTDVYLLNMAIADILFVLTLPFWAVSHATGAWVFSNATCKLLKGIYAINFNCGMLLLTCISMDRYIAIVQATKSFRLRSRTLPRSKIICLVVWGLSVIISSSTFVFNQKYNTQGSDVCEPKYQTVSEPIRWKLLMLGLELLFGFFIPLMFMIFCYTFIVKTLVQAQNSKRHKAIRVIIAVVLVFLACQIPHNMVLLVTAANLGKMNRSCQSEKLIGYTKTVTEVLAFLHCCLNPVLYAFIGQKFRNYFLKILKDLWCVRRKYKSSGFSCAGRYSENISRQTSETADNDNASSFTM
EBI2 block – EBI2 receptor antagonists, beta-arrestin recruitment, primary screen, cell-based, luminescence, 7a,25-OHC stimulation, uHTS | actives 0.81% (n = 360,000) | 7a,25-OHC stimulated | AID 651636, 2012 | inhibition, % at 5 µM; in the data active = inhibition above about 38%;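 also: enzyme fragment complementation signal reports receptor beta-arrestin coupling in cells; 0% = agonist plus DMSO wells and 100% = wells without agonist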
CXCR6 inh – CXCR6 receptor inhibitors, primary screen, cell-based, beta-arrestin, luminescence, CHO-K1 PathHunter, 1536-well; inhibition, % at 20 µM; actives 0.36% (n = 360,000); AID 602244, 2012; in the data active = inhibition above about 34%, passing the limit was not always enough;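 also: antagonist mode with CXCL16 agonist at 10 nM final; 0% = 10 nM CXCL16 with DMSO and 100% = unstimulated wells without agonist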
APJ ag – agonists of human apelin receptor APJ, primary screen, CHO-K1 cells, PathHunter beta-arrestin, luminescence; P35414; 0% DMSO wells, 100% apelin; activation, % at 20 µM; actives 0.11% (n = 330,000); AID 2520, 2010;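 active = activation more than six SD over the plate average, tested at 20 µM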;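 also: 0% = DMSO alone and 100% = apelin-13 at 10 nM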
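Assay system: engineered CHO-K1 APJ arrestin reporter cells; Amount: 1000 CHO-K1 reporter cells seeded per well; Dosing: one dose, 20 µM compound, 1% DMSO; Times: compound stimulation 90 min at 25 °C, detection 60 min; Measured by: luminescent beta-gal fragment complementation, chemiluminescent substrate; Read-out: APJ–arrestin association signal; Controls: DMSO vs Apelin-13 10 nM.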
APJ antag – antagonists of human apelin receptor APJ, primary screen, CHO-K1 cells, beta-arrestin complementation, luminescence; actives 0.32% (n = 330,000); inhibition, % at 20 µM; AID 2521, 2010;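 active = inhibition above about 40% at 20 µM, limit read from the data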;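 also: cells challenged with 10 nM apelin-13 agonist together with compound; plate controls were apelin-13 plus DMSO wells for no effect and DMSO wells lacking apelin-13 for full effect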
EBI2 conf – EBI2 antagonist hit retest, beta-arrestin, confirmation, cell-based, single concentration, luminescence, 7a,25-OHC stimulation; actives 29% (n = 2,400); inhibition, % at 5 µM; AID 651997, 2013; 7a,25-OHC antagonism; shares compounds with EBI2 block;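 active = inhibition of at least 50%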
EBI2 agonist – EBI2 agonist activity of antagonist hits, confirmation, counter-screen for EBI2 antagonist project, cell-based, single concentration, agonist mode, luminescence; EBI2-expressing cells, 60 min; 0% vehicle, 100% 7α,25-dihydroxycholesterol control; activation, % at 5 µM; 2,400 tested, under 10 active; shares compounds with EBI2 block; AID 652000, 2013;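 active = activation of at least 50%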
bGal counter – E. coli beta-galactosidase enzyme inhibition, confirmation, counter-screen for EBI2 antagonist project, biochemical, luminescence, single concentration; inhibition, % at 5 µM; purified beta-galactosidase, luminescent Galacton Star, 15 min; shares compounds with EBI2 block; actives 1% (n = 2,400);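 active = replicate-average signal at least 3 plate SD below neutral wells, shown as high inhibition, flagging enzyme-inhibiting false positives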;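 also: 0% = DMSO wells with enzyme and 100% = wells lacking enzyme; higher means stronger loss of beta-gal luminescence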
* hit, by the source's call; ! = a repeat was not active. This is a sample that favours compounds with a hit; in the whole collection about 1.5% have one here.

Screening CCOC(=O)c1c(NC(=O)C2=C(C)NC(=S)NC2c2ccc(C)cc2)sc(C)c1C (stereo not drawn) returned CCR6 antag 12, EBI2 block 92*, CXCR6 inh 10, APJ ag -3, APJ antag 9, EBI2 conf 48, EBI2 agonist -2 and bGal counter -13.
Screening COC(=O)c1cc(-c2ccc(OC)cc2)nc2nc(SC)[nH]c(=O)c12 returned CCR6 antag 9, EBI2 block -4, CXCR6 inh 0, APJ ag -1 and APJ antag 10.
For O=C(CSc1ccc([N+](=O)[O-])cc1)Nc1ccccc1N1CCOCC1 the results were CCR6 antag 12, EBI2 block 12, CXCR6 inh 1, APJ ag 0 and APJ antag 4.
COc1cc2c3nnc(-c4ccc(F)cc4)c-3cn(Cc3ccc(F)cc3)c2cc1OC was read as CCR6 antag 13, EBI2 block 7, CXCR6 inh 6, APJ ag 4 and APJ antag 27.
Screening N#C/C(=C/c1ccc(-c2ccccc2[N+](=O)[O-])o1)C(N)=O returned CCR6 antag 4, EBI2 block -8, CXCR6 inh -11, APJ ag 0 and APJ antag -6.
`COc1ccc(C2=CC(=O)C[C@H](c3ccc(Cl)cc3)C2)cc1` gave CCR6 antag 20, EBI2 block 50*, CXCR6 inh -3, APJ ag 0, APJ antag 17, EBI2 conf 59*, EBI2 agonist -2 and bGal counter -4.
Screening OC[C@@H]1CN(Cc2ccncc2)C[C@H](n2cnc3c(NC4CC4)ncnc32)O1 returned EBI2 block 10 and CXCR6 inh -2.
`CC(C)(C)CC(C)(C)NC(=O)CSCC(=O)Nc1ccc2ccccc2c1` gave CCR6 antag 14, EBI2 block 71*, CXCR6 inh -2, APJ ag 3, APJ antag -12, EBI2 conf 47, EBI2 agonist -1 and bGal counter -6.
Screening Nc1nc2ccccc2[nH]1 returned CCR6 antag 8, EBI2 block 1, CXCR6 inh -1, APJ ag -4 and APJ antag -4.
`C[C@H](CO)N1C[C@H](C)[C@H](CN(C)C(=O)c2ccncc2)OCc2cnnn2CCCC1=O` gave EBI2 block -10 and CXCR6 inh 2.
CCOc1cc(C(=O)Nc2cc3c(cc2N2CCCC2)n(C)c(=O)n3C)cc(OCC)c1OCC was read as CCR6 antag 12, EBI2 block 0, CXCR6 inh -3, APJ ag -1 and APJ antag 3.
`O=C(/C=C/c1ccc2ccccc2n1)N1CCN(S(=O)(=O)c2ccc(F)cc2)CC1` gave CCR6 antag 19, EBI2 block 50*, CXCR6 inh -8, APJ ag -5, APJ antag 5, EBI2 conf 39, EBI2 agonist 1 and bGal counter 11.
Screening Nc1o[nH]c(=O)c1Cc1ccccc1 returned CCR6 antag 2, EBI2 block 0, CXCR6 inh -6, APJ ag -1 and APJ antag -4.
For C=CCn1c(C)c(C(C)=O)c(N2CCN(C(c3ccccc3)c3ccccc3)CC2)nc1=S the results were CCR6 antag 23, EBI2 block 54*, CXCR6 inh 13, APJ ag -2, APJ antag 20, EBI2 conf 24, EBI2 agonist 1 and bGal counter 3.
`Cc1cccc2c1-c1sc(C(=O)N3CCc4ccccc4C3)cc1CO2` gave CCR6 antag 9, EBI2 block 11, CXCR6 inh -2, APJ ag -2 and APJ antag 2.
`O=C(/C=C/c1ccc(Cl)cc1)NC1CC2CCC1C2` (stereo not drawn) gave CCR6 antag 21, EBI2 block 63*, CXCR6 inh 3, APJ ag -2, APJ antag 2, EBI2 conf 24, EBI2 agonist -1 and bGal counter -9.
For COc1cccc(SCC2(O)CCN(C(=O)c3ccc(Cl)cc3)CC2)c1 the results were CCR6 antag 21, EBI2 block 55*, CXCR6 inh 6, APJ ag -1, APJ antag -10, EBI2 conf 48, EBI2 agonist 0 and bGal counter 5.
`O=C(Cn1cc([N+](=O)[O-])cn1)NCCc1c[nH]c2ccccc12` gave CCR6 antag 2, EBI2 block 0, CXCR6 inh -1, APJ ag -3 and APJ antag 2.
Screening CCCCNc1c(-c2ccc(SC3CCCCC3)c(OC)c2)nc2ccc(C)cn12 returned CCR6 antag 14, EBI2 block 52*, CXCR6 inh -1, APJ ag -1, APJ antag 6, EBI2 conf 55*!, EBI2 agonist 3 and bGal counter 3.
Screening C=CCn1c(SCn2nnc3ccccc3c2=O)nnc1-c1ccc(Br)cc1 returned CCR6 antag 4, EBI2 block 8, CXCR6 inh -3, APJ ag -2 and APJ antag 19.
Screening O=C(c1ccccc1)N1CCN(C(=O)c2ccc(OC(F)(F)F)cc2)CC1 returned CCR6 antag 0, EBI2 block 53*, CXCR6 inh 1, APJ ag 0, APJ antag 1, EBI2 conf 28, EBI2 agonist 2 and bGal counter 11.
For COC(=O)c1ccc(CSc2nc3sc4c(c3c(=O)n2C)CCCC4)o1 the results were CCR6 antag 14, EBI2 block -1, CXCR6 inh 4, APJ ag 2 and APJ antag -11.

Bioassay records from PubChem BioAssay.
